A selection: hits, their analogues and other compounds. The true share with any hit is near 2.6%.
Granule exo inh = blocks lytic granule exocytosis | TALL-104 LAMP-1 surface exposure, flow cytometry; cells stimulated with thapsigargin and PMA | inhibition, % at 10 µM | 360,000 compounds, 0.66% hits;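 active = inhibition above about 55%, limit read from the data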
iPSC survival up = enhancers of human iPSC single-cell survival; hiPSC single-cell survival, ATPlite luminescence; 100% = ROCK inhibitor wells, 0% = DMSO; survival enhancement, % at 20 µM; 360,000 compounds, 0.044% hits; in the data active = survival enhancement above about 18%;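 also: cells exposed to compounds for 16 hours before the ATP read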
Tb MetRS inh = blocks T. brucei methionyl-tRNA synthetase activity. purified T. brucei MetRS, ATP depletion, Kinase-Glo luminescence. inhibition, % at 11.9 µM. 360,000 compounds, 0.4% hits. AID 624268;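 active = inhibition above a per-plate cutoff of the control wells' mean inhibition plus 3 SD, cut at about 5.5% in these data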;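 also: 0% = DMSO wells median and 100% = median of wells with control inhibitor compound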
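Material: T. brucei methionyl-tRNA synthetase, purified; reagent: substrates ATP, L-methionine and bulk Escherichia coli tRNA; dosing: 11.9 µM single point; timing: 15 min plus 2 h at 25 °C; detection: luminescence of leftover ATP; evaluation: % inhibition; control set: DMSO-only wells as low control; replicates: singlicate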
MC4R antagonist = antagonists of human melanocortin 4 receptor (MC4R) | MC4R-expressing cells, MTII-stimulated cAMP, LANCE TR-FRET | inhibition, % at 6.5 µM | 360,000 compounds, 0.48% hits | AID 540295;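 active = inhibition above its plate's cutoff, the mean of tested wells on that plate plus 3 SD, cut at about 29% in these data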;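 also: 0% = Melanotan II alone and 100% = Melanotan II plus saturating MCL0020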
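System: U2OS cells stably expressing human melanocortin 4 receptor (MC4R). Reagent: Melanotan II challenge after compound preincubation. Doses: 6.5 µM. Times: 30-min compound, 1-h challenge, 1-h detection, room temperature. Measured by: TR-FRET with Eu-cAMP and labeled anti-cAMP, 671 nm. Replicates: singlicate.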
MC4R ag barr = human MC4R agonism via beta-arrestin; U2OS MC4R beta-arrestin complementation, luminescence; percent of melanotan II response, DMSO zero; P32245; activation, % at 8.9 µM; 360,000 compounds, 0.98% hits;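 active = activation above a per-plate cutoff, the mean activation of sample wells on that plate plus 3 SD, cut at about 8% in these data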
ABCB6 inh MLPCN = human ABCB6 transporter inhibition; Q9NP58; K562-ABCB6 porphyrin accumulation, flow cytometry, 1 h; hits give low values; fluorescence ratio to DMSO, % at 10 µM; 360,000 compounds, 0.19% hits;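 active = fluorescence ratio to DMSO below 75%, the collection mean minus 3 SD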;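 also: signal is porphyrin accumulated inside mitochondria; 100% equals median channel fluorescence of DMSO control wells; lower ratio means ABCB6 inhibition with less porphyrin fluorescence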
Target sequence (Q9NP58 whole entry, looked up): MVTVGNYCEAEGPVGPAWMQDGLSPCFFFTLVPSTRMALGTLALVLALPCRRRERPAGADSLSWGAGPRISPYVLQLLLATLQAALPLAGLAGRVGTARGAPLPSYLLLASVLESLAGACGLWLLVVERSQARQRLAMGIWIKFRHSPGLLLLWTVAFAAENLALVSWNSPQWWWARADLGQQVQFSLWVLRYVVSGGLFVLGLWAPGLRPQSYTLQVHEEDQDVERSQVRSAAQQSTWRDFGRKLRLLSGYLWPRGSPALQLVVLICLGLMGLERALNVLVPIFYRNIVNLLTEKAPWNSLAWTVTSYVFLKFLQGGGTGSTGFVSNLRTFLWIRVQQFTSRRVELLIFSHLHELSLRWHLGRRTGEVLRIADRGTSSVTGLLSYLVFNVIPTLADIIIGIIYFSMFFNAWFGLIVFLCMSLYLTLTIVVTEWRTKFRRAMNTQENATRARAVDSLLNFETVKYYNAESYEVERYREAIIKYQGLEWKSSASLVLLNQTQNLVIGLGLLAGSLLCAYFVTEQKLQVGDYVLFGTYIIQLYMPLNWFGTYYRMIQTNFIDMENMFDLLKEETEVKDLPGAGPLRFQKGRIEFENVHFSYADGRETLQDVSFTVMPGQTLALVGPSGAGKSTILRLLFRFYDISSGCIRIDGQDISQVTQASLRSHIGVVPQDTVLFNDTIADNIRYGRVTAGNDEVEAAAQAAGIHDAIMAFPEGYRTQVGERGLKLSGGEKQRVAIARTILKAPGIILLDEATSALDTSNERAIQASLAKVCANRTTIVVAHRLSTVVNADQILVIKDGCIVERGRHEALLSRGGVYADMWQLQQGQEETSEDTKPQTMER
* marks the source's active call; other numbers are inactive results; . = no result given; ! = not confirmed by another sample.

SMILES	Granule exo inh	iPSC survival up	Tb MetRS inh	MC4R antagonist	MC4R ag barr	ABCB6 inh MLPCN
Cc1cccc(NC(=O)c2cc3c(=O)n4ccccc4nc3s2)c1	-6	0	0	18	-1	99
CC1=C/C(=N\OS(=O)(=O)c2ccccc2)C(C(C)C)=CC1=O	13	-5	0	45*	31*	98
COc1ccc(CN(C)C(=O)CNC(=O)Cc2cccc3ccccc23)c(OC)c1OC	42	0	0	8	-2	99
COc1ccc(C2C(O)C(c3c[nH]c4ccccc34)=NN2C(=O)CCl)cc1 (stereo unspecified)	0	0	0	12	16*	101
CSc1cc(-c2ccc(Cl)cc2)n(Cc2ccccc2)c(=O)c1C#N	1	-1	-2	7	0	100
CCCNC(=O)c1c(O)c2c([nH]c1=O)CCCC2	-1	-1	-1	1	-1	107
CC[C@@H]1C(c2ccc(F)cc2)=NN(c2ccc(Br)cc2)[C@H]1C(=O)N1CCOC1=O	-6	-2	0	11	9.6*	104
O=C1C=CC2(C=C1)O[C@H](Cc1ccccc1)[C@@H](Cc1ccccc1)O2	98*	-2	0	27	-2	99
CN(CCOc1ccc(-c2ccn(S(=O)(=O)c3c(Cl)cccc3Cl)n2)cc1)c1ccccn1	29	19*	0	3	-1	99
O=C(NCc1ccccc1Cl)c1ccc(-c2ccccc2)cc1	-3	-1	-1	5	9.3*	96
Cc1cc(=O)cc(C)n1-c1ccc(F)cc1F	-4	-1	0	1	0	101
COc1cccc(-n2nnnc2S(C)(=O)=O)c1	80*	-5	0	43*	-3	90
CC(=O)Nc1ccc(OCC(O)Cn2ccnc2C)cc1 (stereo unspecified)	-1	0	-1	5	0	101
CCc1ccc(OCC(=O)N2CCc3ccccc32)cc1	8	0	0	10	1	101
CCOC(=O)Cn1c(=O)oc2cc(S(=O)(=O)N3CCCc4ccccc43)ccc21	28	1	0	30*	-1	96
Cc1ccc(-c2nc3ccccc3o2)cc1NC(=S)NC(=O)c1cccs1	2	-2	-1	13	23*	104
CCC(C)[C@H](NC(=O)NCc1cccc(OC)c1)C(=O)OC (stereo partly specified)	0	4	1	10	-1	96
CN(C)c1ccc(NC(=O)C[n+]2ccccc2)cc1	56*	-1	-1	5	-2	101
Cc1ccc(S(=O)(=O)NCCN=C(CN2CCCC2)NS(=O)(=O)c2ccc(C)cc2)cc1	-4	-2	0	4	0	66*
Cc1cccc(OCC(=O)Nc2nc3ccc([N+](=O)[O-])cc3s2)c1C	0	4	0	17	9.1*	98
CCOCCCn1c(SCC(=O)NCc2ccco2)nc2c(sc3ccccc32)c1=O	-2	1	-1	20	9.4*	102
O=C1c2[nH]nc(-c3ccccc3O)c2C(c2ccc(F)cc2)N1Cc1ccco1 (stereo unspecified)	2	0	0	-1	13*	103
O=C(Nc1cccc(-c2cnc3ccccc3n2)c1)c1ccccc1	1	5	0	5	3	99
CCc1cccc(CC)c1NC(=S)NCC(c1cccnc1)N1CCOCC1 (stereo unspecified)	7	-1	-1	-1	-1	98
N/C(Cc1ccc(Cl)cc1Cl)=N\OC(=O)c1cccs1	5	-1	0	7	0	101
O=C1NC[C@H](CC2CCCCC2)N(CCc2cc(C(F)(F)F)cc(C(F)(F)F)c2)C1=O	16	-2	-2	.	.	103
Cn1c(=O)c2c(ncn2CC(=O)OCC(=O)Nc2ccc(F)cc2Cl)n(C)c1=O	1	0	0	4	0	102

Bioassay records as filed in PubChem.
